High-throughput results deposited in PubChem BioAssay by several laboratories.
thrombin 1536 – thrombin (human) inhibition; P00734; inhibition, % at 5 µM; alpha-thrombin, Boc-VPR-AMC fluorogenic substrate cleavage; 220,000 compounds, 0.26% hits; AID 1046;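 active = inhibition at or above 40%; inactive = inhibition below 40%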
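System – human alpha-thrombin protein · Reagent – Boc-VPR-AMC substrate, 15 µM final · Compound – 5 µM single dose in 0.2% DMSO · Schedule – reaction at room temperature · Technique – AMC fluorescence at 355 nm excitation and 460 nm emission · Read-out basis – % inhibition relative to enzyme controls and enzyme-free blanks · Control set – no-compound enzyme wells and no-enzyme blanks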
EP2 antag – inhibitors of human EP2 prostaglandin E2 receptor; P43116; C6 glioma cells expressing human EP2, cAMP TR-FRET; cells stimulated with saturating PGE2; inhibition, % at 25 µM; 260,000 compounds, 0.52% hits;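 active = percent inhibition above 40 after rounding to a whole number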;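 note: rat C6 glioma host cells with rolipram phosphodiesterase inhibitor present; the protocol text gives 20 µM as final concentration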
Target sequence (P43116 whole entry, looked up): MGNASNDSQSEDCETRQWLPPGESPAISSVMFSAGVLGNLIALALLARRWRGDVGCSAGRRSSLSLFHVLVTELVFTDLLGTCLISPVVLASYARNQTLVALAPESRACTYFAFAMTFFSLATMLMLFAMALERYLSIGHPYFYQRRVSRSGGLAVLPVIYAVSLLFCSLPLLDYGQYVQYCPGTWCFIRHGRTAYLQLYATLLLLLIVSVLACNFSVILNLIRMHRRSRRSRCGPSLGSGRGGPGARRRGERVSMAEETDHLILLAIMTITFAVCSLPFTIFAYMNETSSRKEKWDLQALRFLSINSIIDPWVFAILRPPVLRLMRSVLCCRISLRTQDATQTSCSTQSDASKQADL
FXIIa inh – inhibitors of human coagulation factor XIIa; purified FXIIa, Boc-QGR-AMC fluorogenic substrate, 2 h; 220,000 compounds, 0.3% hits; P00748; inhibition, % at 5 µM; in the data active = inhibition above about 40%
FXIa inh – inhibitors of human coagulation factor XIa; purified FXIa, Boc-Glu-Ala-Arg-AMC fluorogenic substrate; AID 798; inhibition, % at 5 µM; P03951; 220,000 compounds, 0.14% hits;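 active = inhibition of at least 40%; inactive = inhibition below 40%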;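 note: fluorescence of freed AMC excited at 355 nm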
hK5 inh – inhibitors of human kallikrein 5 | recombinant hK5, fluorogenic AMC substrate cleavage | inhibition, % at 5 µM | 210,000 compounds, 0.59% hits | AID 873;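 active = inhibition of 40% or more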
Target sequence (Q9Y337 67-293 limits assumed): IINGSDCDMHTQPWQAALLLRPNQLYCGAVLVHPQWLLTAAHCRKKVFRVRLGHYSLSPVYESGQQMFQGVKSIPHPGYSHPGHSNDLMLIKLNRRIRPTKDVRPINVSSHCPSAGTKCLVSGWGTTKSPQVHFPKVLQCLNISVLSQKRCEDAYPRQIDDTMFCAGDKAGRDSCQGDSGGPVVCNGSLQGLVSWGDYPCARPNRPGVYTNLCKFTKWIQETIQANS
EP2 modulator – modulators of human EP2 prostaglandin E2 receptor; P43116; EP2-expressing cells, cAMP HTRF FRET, PGE2 co-stimulation; induction, % at 25 µM; 260,000 compounds, 0.83% hits; AID 940;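 active = compounds whose cAMP rise, as percent of the full-agonist control response, exceeds 60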;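 note: rat C6 glioma line stably carrying human EP2 under a CMV promoter; the protocol text gives 20 µM as final concentration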
EP2 cAMP induct – human EP2 receptor cAMP induction, negative in counter-screens; shares compounds with EP2 modulator; C6 glioma EP2 cells, cAMP HTRF induction; plus low (about EC15) PGE2 agonist; calls only at 20 µM (by protocol); 1,300 compounds, 47% hits;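 active = cAMP induction above 50% in the main assay while under 30% in all four parallel counter assays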;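 note: rat C6 glioma cells stably expressing human EP2 receptor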
A number is an active result; . = inactive; / = not tested or not shown; + = active, no number; ! = not active in a repeat. In the library only some 2.1% were active in any assay of this set; here they are far more common.

SMILES	thrombin 1536	EP2 antag	FXIIa inh	FXIa inh	hK5 inh	EP2 modulator	EP2 cAMP induct
O=c1[nH]c2cc3c(cc2cc1CN(C(=S)NCC1CCCO1)C1CCCC1)OCO3 (stereo unspecified)	/	.	/	/	/	.	/
Cc1cc(N=Nc2c(O)c3ccccc3[nH]c2=O)ccc1N=Nc1ccc(C(=O)N(C)C)cc1	.	.	.	.	.	.	/
CCOC(=O)c1c(NC(=O)c2ccoc2C)sc(C)c1C	.	.	.	.	.	77	.
Cn1nnc(NC(=O)Cc2ccc(Cl)cc2)n1	/	.	/	/	/	.	/
O=C(CSCc1c(Cl)cccc1Cl)Nc1ccccc1-c1ccccc1	.	.	.	.	.	75.0	.
Cn1c(=O)c2c(nc(Oc3ccc4c(c3)OCO4)n2Cc2ccc(F)cc2)n(C)c1=O	.	.	.	.	.	.	/
C/C(CCC(C)C)=N\NC(=S)NCc1ccccc1	.	.	.	.	.	66	+
COc1ccc(-c2nc(-c3cccc(C)c3)no2)cc1OC	.	.	.	.	.	.	/
COc1cccc(/C=N/NC(=O)c2ccc(-c3ccccc3)cc2)c1O	.	.	.	.	.	.	/
CSc1ncc(C(=O)NCc2nc(-c3ccccc3)no2)cn1	/	.	/	/	/	.	/
CCOc1nc2cccc(C(=O)OC(C)OC(=O)OC3CCCCC3)c2n1Cc1ccc(-c2ccccc2-c2nn[nH]n2)cc1 (stereo unspecified)	/	.	/	/	/	.	.
CC1(c2cc([N+](=O)[O-])cc([N+](=O)[O-])c2)CC(C)(C)N(C(=O)c2ccccc2)c2ccccc21 (stereo unspecified)	.	.	.	.	.	74	.
C=CCn1c(=O)c2c(nc3n2CCN3c2cccc(Cl)c2C)n(C)c1=O	.	.	.	.	.	.	/
Cc1ccccc1-n1c(=O)[nH]c(=O)c2c(N)c(C(=O)c3ccc(Cl)cc3)sc21	.	.	.	.	.	65.9	.
CCOc1cc(/C=N/NC(N)=O)ccc1OC(=O)c1ccc(C)cc1	.	/	.	.	.	66.2	.
Cc1ccc(N/C(C(Cl)=C(Cl)Cl)=C(/Cl)[N+](=O)[O-])c(C)c1	.	.	.	.	.	72.9	+
N=C(N)SCCc1ccc(CCSC(=N)N)cc1	/	.	/	/	/	.	/
CC(=O)c1ccc(N(C(=O)CS(=O)CC(=O)Nc2ccc(F)cc2)C(C(=O)NC2CCCCC2)c2cccs2)cc1 (stereo unspecified)	.	.	.	.	.	.	/
COc1cc(-c2noc(-c3cccc(Cl)c3)n2)cc(OC)c1OC	.	.	.	.	.	.	+
CCc1cc2c(C)cc(=O)oc2c(CN(CC)CC)c1O	/	.	/	/	/	.	/
COC(=O)c1c(C)nc2ccccc2c1-c1ccccc1	.	.	.	.	.	89	.
Cc1c(C=O)c(C=O)c(C)n1Cc1ccccc1	.	.	.	.	.	.	/
CN1CCN(CCC(=O)N2c3ccccc3Sc3ccc(Cl)cc32)CC1	.	.	.	.	.	.	/
Cc1cccc(OC(C)c2nnc(N)s2)c1C (stereo unspecified)	/	.	/	/	/	.	/
CCOC(=O)c1c(NC(=O)c2ccc(Br)o2)sc(C)c1CC	.	.	.	.	.	74	+
SMILES	thrombin 1536	EP2 antag	FXIIa inh	FXIa inh	hK5 inh	EP2 modulator	EP2 cAMP induct
CC1CCc2nc(NC(=O)CN3CCOCC3)sc2C1 (stereo unspecified)	.	.	.	.	.	.	/
CCN1C(c2ccccc2)C(C)C(=O)C(C)C1c1ccccc1 (stereo unspecified)	.	.	.	.	.	71	+
CCC[N+]1(CCC)Cc2cc3ccccc3cc2C1	/	.	/	/	/	.	/
Cc1ccccc1Nc1cccc2nonc12	.	.	.	.	.	67	+
COc1ccc(-c2noc(-c3ccccc3C(=O)Nc3cccnc3)n2)cc1	.	.	.	.	.	.	+
O=c1ccc2cc3c4c(c2o1)CCCN4CCC3	.	.	.	.	.	.	/
COc1ccccc1NS(=O)(=O)c1ccc(O)c(C(N)=O)c1	.	.	.	.	.	.	/
CCOC(=O)c1c(/N=C/C2C(=O)CCCC2=O)sc2c1CCCC2	.	.	.	.	.	.	.
COc1ccc(-n2c(CCc3ccccc3)nnc2SCC(=O)c2ccccc2)cc1	.	.	.	.	.	.	.
COc1ccc(-c2noc(-c3ccccc3C(=O)Nc3cccc(OC)c3)n2)cc1	.	.	.	.	.	.	/
COc1nc(-c2ccccc2)nnc1-c1ccccc1	.	.	.	.	.	74.6	.
C=CCOc1ccccc1NC(=O)Cn1cnc2sc(C)cc2c1=O	/	.	/	/	/	.	/
O=C(N/N=C/c1cccc(F)c1)NC1CCCCC1	.	.	.	.	.	85	+
COc1cccc(C(=O)NNC2=CC(=O)CC(C)(C)C2)c1	.	.	.	.	.	.	/
CCOc1ccccc1NC(=O)CSc1nc(C2CC2)nc2sc3c(c12)CCCC3	/	.	/	/	/	.	/
CC(C)OC(=O)c1ccc(NC(=O)c2cccs2)cc1	/	.	/	/	/	.	/
O=C(CCN1Cc2ccccc2C1=O)NC1(c2ccccc2)CCCC1	/	.	/	/	/	.	/
O=c1c2c(nc3n1CCCCC3)-c1ccccc1CC21CCCCC1	.	.	.	.	.	66	+
CCCNC(=O)CSc1nc2c(c(C(F)(F)F)n1)CCc1ccccc1-2	/	.	/	/	/	.	/
Cc1ccc(CSc2nc3ccccc3cc2C=O)cc1	.	.	.	.	.	71	.
O=c1[nH]c(SCc2cccc(Cl)c2)nc2c1CCCC2	.	.	.	.	.	66	.
O=C(CN1CCN(Cc2ccccc2)CC1)Nc1ccccc1-c1ccccc1	.	.	.	.	.	65.8	.
CCOCCCNC(=S)N(Cc1cc2cc(C)c(C)cc2[nH]c1=O)C1CCCCC1	/	.	/	/	/	.	/
C#CCSc1nc(Cc2ccc(Cl)cc2)nc2ccccc12	.	.	.	.	.	67	+
CCOC(=O)c1c(NC(=O)CSC(=S)N(C)C)sc(C)c1C	.	.	.	.	.	66	+
Cc1ccc(OCC(=O)NNC(=O)C2CCN(c3ncccn3)CC2)cc1	.	.	.	.	.	64.9!	.
O=C(O)c1nc2nc(Cl)c(Cl)nc2[nH]1	.	.	.	.	.	63!	.
O=C(Nc1cccc(-n2cnnc2)c1)c1cc2c([nH]c1=O)CCCCC2	/	.	/	/	/	.	/
Cc1cccc(C2(O)CCN(C(=O)Cn3ccc4ccc(F)cc43)CC2)c1	/	.	/	/	/	.	/
CCCn1c(SCC(=O)Nc2ccc(C)cc2)nnc1C(C)C	/	.	/	/	/	.	/
